Source: ChEMBL document CHEMBL4627351, “Synthesis, biological evaluation and structure-activity relationships of 5-arylidene tetramic acids with antibacterial activity against methicillin-resistant Staphylococcus aureus” (Bioorg Med Chem Lett, 2020)
Values after ≈ are worked out from the molar mass of the structure shown.

How the values were obtained:
Staphylococcus aureus [1] = test: Antibacterial activity against methicillin-resistant Staphylococcus aureus ATCC 43300 assessed as reduction in bacterial growth by CLSI protocol based broth microdilution method; type: functional
In short: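 Dose-response broth assay in duplicate, 8 points from 0.25 to 32 µg/mL, against MRSA ATCC 43300, with a positive antibiotic control. MIC is the lowest concentration giving full growth inhibition, per CLSI guidelines.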

[2] = Cytotoxicity against human HEK293 cells; type: cell-based
Erythrocyte = test: Hemolytic activity against human RBC; type: ADME, cell-based
Staphylococcus aureus [3] = test: Antibacterial activity against methicillin-resistant Staphylococcus aureus ATCC 43300 assessed as reduction in bacterial growth at 32 ug/ml by CLSI protocol based broth microdilution method relative to control; type: functional
In short: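 Primary single-concentration broth screen at 32 µg/mL in duplicate (n = 2) against MRSA ATCC 43300. Mean % growth inhibition was calculated relative to growth and media controls.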

Compound | MIC (Staphylococcus aureus [1]) | CC50 [2] | HC10 (Erythrocyte) | inhibition at 32 µg/mL (Staphylococcus aureus [3])
CCCCCCCCCC(=O)C1=C(O)/C(=C/c2ccccc2)N(C(C)=O)C1=O | 4 µg/mL (≈ 10.4 µM) | > 32 µg/mL | 20.4 µg/mL | 
CCCCCCCC(=O)C1=C(O)/C(=C/c2ccccc2)N(C(C)=O)C1=O | 4 µg/mL (≈ 11.3 µM) | > 32 µg/mL | > 32 µg/mL | 
CCCCCCCCCCCCCC(=O)C1=C(O)/C(=C/c2ccccc2)N(C(C)=O)C1=O | 4 µg/mL (≈ 9.1 µM) | > 32 µg/mL | > 32 µg/mL | 
CCCCCCCCCCCCCCCC(=O)C1=C(O)/C(=C/c2ccccc2)N(C(C)=O)C1=O | 4 µg/mL (≈ 8.55 µM) | > 32 µg/mL | > 32 µg/mL | 
CC(=O)C1=C(O)/C(=C/c2ccc(Cl)cc2)N(C(C)=O)C1=O |  |  |  | 45.1%
CCCC(=O)C1=C(O)/C(=C/c2ccc(OC)cc2)N(C(C)=O)C1=O | 32 µg/mL (≈ 97.2 µM) | > 32 µg/mL | > 32 µg/mL | 73.1 to 99.2%
CC(=O)C1=C(O)/C(=C/c2ccc(C(F)(F)F)cc2)N(C(C)=O)C1=O | > 32 µg/mL | > 32 µg/mL | > 32 µg/mL | 61.7%
CC(=O)N1C(=O)C(C(=O)c2ccccc2)=C(O)/C1=C/c1ccccc1 |  |  |  | 73.1 to 99.2%
CC(=O)C1=C(O)/C(=C/c2ccc([N+](=O)[O-])cc2)N(C(C)=O)C1=O |  |  |  | 38.6%
CC(=O)C1=C(O)/C(=C/c2ccccc2)N(C(C)=O)C1=O | > 32 µg/mL | > 32 µg/mL | > 32 µg/mL | 22.9 to 25.5%
CCCC(=O)C1=C(O)/C(=C/c2ccccc2)N(C(C)=O)C1=O | 32 µg/mL (≈ 107 µM) | > 32 µg/mL | > 32 µg/mL | 73.1 to 99.2%
